# Jurkat NFkB inh – lowers PMA/ionomycin-induced NF-kB signal in Jurkat cells; PMA/ionomycin-induced NF-kB luciferase reporter, luminescence; 330,000 tested, 0.53% active; AID 435003; inhibition, % at 4 µM; in the data active means inhibition above about 50%
# 697 NFkB inh – inhibitors of the PMA/ionomycin-induced NF-kB reporter in 697 B cells. 697 B-cell NF-kB luciferase reporter, 16 h. inhibition, % at 4 µM. 330,000 tested, 0.33% active; in the data active means inhibition above about 35%
# UPR CHOP act – activators of apoptotic arm of unfolded protein response (CHOP); CHO-CHOP luciferase reporter, UPR activation, luminescence; percent of tunicamycin response over DMSO baseline; 330,000 tested, 0.34% active; activation, % at 10 µM; AID 449763;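 active means at 10 µM dose, activation of 40% or more, normalized to positive control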
#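 Assay system: CHO cells with stable CHOP pathway luciferase reporter; Buffer or medium: F12 plus 10% serum; Times: 16-18 h cell attachment, then 6 h compound exposure, 37 °C; Signal: luciferase luminescence; Read-out basis: percent activation relative to tunicamycin control; Control set: tunicamycin high control, DMSO low control.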
# CHOP inhibitor – blocks CHOP induction under ER stress. inhibition, % at 10 µM. AID 2732. CHO-K1 CHOP-promoter luciferase, tunicamycin-induced, 15-18 h. 220,000 tested, 3.8% active;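 active means compounds that reduced the stress-induced luciferase reporter signal by more than about 70% of percent inhibition, limit read from the data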
# XBP1 UPR activ – adaptive UPR (XBP1) activation; CHO-XBP1 luciferase reporter, IRE1-XBP1 UPR activation, luminescence; percent of tunicamycin response, DMSO as zero; activation, % at 20 µM; 330,000 tested, 0.33% active; AID 463104;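 active means versus positive control, 20 µM dose yields 30% or more activation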
#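 Material: CHO-XBP1 cells stably carrying IRE1-XBP1-driven luciferase reporter / Amount: 1000 cells per well / Compound: 20 µM, 1% DMSO / Times: 6 h treatment, 37 °C / Detection: luciferase luminescence / Measure: % activation of reporter signal versus tunicamycin and DMSO controls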
# Jurkat NFkB conf – inhibitors of the PMA/ionomycin-induced NF-kB reporter in Jurkat cells, retest | shares compounds with Jurkat NFkB inh | Jurkat NF-kB luciferase, 16 h | 2,700 tested, 27% active | inhibition, % at 4 µM;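 active means inhibition reaching about 45% at 4 µM in either replicate, limit read from the data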
# A number is an active result; 0 = inactive; - = no result given. The entries come from a sample that favours hits as a whole.
SMILES,Jurkat NFkB inh,697 NFkB inh,UPR CHOP act,CHOP inhibitor,XBP1 UPR activ,Jurkat NFkB conf
Cc1cc(-n2c(C)cc(C(=O)CSc3ncnc4ccccc34)c2C)no1,56,0,0,70,0,0
COc1cc2c(cc1OC)C(COc1ccc([N+](=O)[O-])cc1)N(C(C)=O)CC2 (configuration not stated),68,0,0,-,0,0
CCOc1ccc(S(=O)(=O)NCCC(=O)NCc2ccc(OC)c(OC)c2)cc1,0,0,0,-,0,-
O=C(N/N=C/c1c(O)ccc2ccccc12)c1cccc(C(F)(F)F)c1,52,0,0,78,0,74
Cc1cc(C(=O)Cn2cc(C(F)(F)F)ccc2=O)c(C)n1-c1ccccc1,0,0,0,0,0,-
Cc1[nH]c2ccccc2c1/C=N/NC(=O)c1cc(-c2ccncc2)nc2ccccc12,56,0,0,-,0,0
CC(=O)c1c(C(C)=O)c(C)n(C(c2ccccc2)c2ccccc2)c1C,0,0,0,0,0,-
O=C(O)c1cc(NN=C2c3ccccc3-c3ccccc32)ccc1Cl,0,0,0,-,0,-
O=C1C2C3C=CC(CNS(=O)(=O)c4ccccc4)(O3)C2C(=O)N1c1ccc(Cl)cc1 (configuration not stated),0,0,0,0,0,-
COc1ccc(N(C)C2=NS(=O)(=O)c3ccccc32)cc1,56,0,0,0,0,0
CCC1CCCCN1C(=O)c1cc(COc2ccc3ncccc3c2)on1 (configuration not stated),58,0,0,0,0,60
O=C(CSCc1cccc(Br)c1)N=Nc1c(O)[nH]c2ccccc12,0,0,0,0,0,-
CN(C)S(=O)(=O)c1ccc(Nc2nc(C3CC3)nc3c2nnn3Cc2ccccc2Cl)cc1,57,0,0,0,0,65
O=C(/C=C/c1ccccc1)NC(=S)Nc1ccc(N2CCOCC2)cc1,0,0,0,0,0,-
CSc1nccc(N/N=C/c2ccccc2)n1,0,0,0,-,0,0
Cc1nn(C(C)C(=O)NCc2cccs2)c(C)c1[N+](=O)[O-] (configuration not stated),0,0,0,0,0,-
COC(=O)c1ccccc1NC(=O)N1CCN(c2ccc(OC)cc2)CC1,0,0,0,0,0,-
COc1ccccc1CCNC(=O)C(=O)NCC1CCCN1S(=O)(=O)c1ccccc1 (configuration not stated),0,0,0,-,0,-
CCN(CC(=O)NCc1ccc(F)cc1)CC(=O)NC1CCCC1,0,0,0,-,0,-
Cc1oc2c(c1C(=O)NCc1cccnc1)C(=O)c1ccccc1C2=O,88,0,0,104,0,84
Cc1ccc(/C=C/c2ccc(N(C)C)cc2)[n+](C)c1,68,0,0,-,0,0
CC(N)C1CCC(C(=O)Nc2ccncc2)CC1 (configuration not stated),-,-,-,0,-,-
CCC[C@H]1NC(=O)[C@H](C)N(C)C(=O)C(C)(C)C(=O)C(C)NC(=O)[C@H](Cc2ccc(OC)cc2)N(C)C(=O)[C@H](C(C)C)N(C)C(=O)CNC(=O)[C@H](CC(C)C)N(C)C(=O)CNC(=O)[C@H]([C@@H](C)CC)OC(=O)[C@H]1C (some centres not stated),82,0,44,-,0,0
O=[N+]([O-])c1ccc(N/N=C/c2cccc(O)c2O)cc1,81,0,0,-,0,0
C=CCNc1nc(-c2ccc3c(c2)OCCO3)cs1,0,0,0,-,0,0
SMILES,Jurkat NFkB inh,697 NFkB inh,UPR CHOP act,CHOP inhibitor,XBP1 UPR activ,Jurkat NFkB conf
O=C(CN1C(=O)c2ccccc2S1(=O)=O)NCCc1ccc(F)cc1,0,0,0,-,0,-
COc1ccc(/C=C2/SC(=O)N(CC(=O)Nc3cc(C)on3)C2=O)cc1OC,0,0,0,0,0,-
O=C(NCc1cccc(C(F)(F)F)c1)c1ccc2c(c1)OCO2,0,0,0,-,0,-
CSc1nsc(N/N=C/c2ccccc2)c1C#N,0,0,0,0,0,-
CCCN1CCN(C(=O)Cn2nc(CC)n3c(cc4sccc43)c2=O)CC1,0,0,0,-,0,-
O=C(NNC(=O)c1ccccc1O)c1ccc(Cl)c(S(=O)(=O)N2CCCCC2)c1,0,0,0,-,0,-
COc1ccc(/C=C2\SC(=O)N(CC(=O)NCCC(C)C)C2=O)cc1OC,0,0,0,0,0,-
CCCCOc1ccccc1C1CC(=O)NC2=C1C(=O)CCC2 (configuration not stated),62,0,0,-,0,50
COc1ccc(-c2nc(-c3ccc(Br)cc3)no2)c(OC)c1,0,0,0,0,0,0
COC(=O)c1sc(NC(=O)/C=C/c2ccc(C)o2)nc1C,0,0,0,0,0,-
COc1cc(OC)cc(-c2nc(-c3cccs3)no2)c1,0,0,0,0,0,-
